Source: PubChem BioAssay AID1216 (Sanford-Burnham Center for Chemical Genomics, 2008)
In all, about 190,000 compounds went through this assay and about 660 (0.35%) were called active. The sample holds actives, similar compounds and a random draw of the others, so the mix is not that of the screen.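 Rule for the calls: active = activation factor of 2 or more at 20 µM; inactive = the rest.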

Biological target: Mannose-6-phosphate isomerase (Homo sapiens) (UniProt P34949)
Assay: human PMI activators, high substrate, primary screen, biochemical, fluorescence intensity, near-saturating mannose 6-phosphate (AID 1216)
Details: coupled PMI enzyme assay, resazurin fluorescence, 20 min; at 20 µM; stronger effect = higher value; 1 = untreated enzyme, 0 = substrate-free blank
Method in brief: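 Test system: human PMI in coupled enzyme assay; Input: PMI at 15 ng/mL final; Medium: HEPES buffer, pH 7.4; Schedule: 20 min incubation at room temperature; Technique: resorufin fluorescence at Ex 544/Em 590 nm; Compound: 20 µM single dose; Probe or stimulus: Near-saturating mannose-6-phosphate, 1.0 mM.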

Mannose-6-phosphate isomerase (Homo sapiens), sequence (P34949 whole entry, looked up): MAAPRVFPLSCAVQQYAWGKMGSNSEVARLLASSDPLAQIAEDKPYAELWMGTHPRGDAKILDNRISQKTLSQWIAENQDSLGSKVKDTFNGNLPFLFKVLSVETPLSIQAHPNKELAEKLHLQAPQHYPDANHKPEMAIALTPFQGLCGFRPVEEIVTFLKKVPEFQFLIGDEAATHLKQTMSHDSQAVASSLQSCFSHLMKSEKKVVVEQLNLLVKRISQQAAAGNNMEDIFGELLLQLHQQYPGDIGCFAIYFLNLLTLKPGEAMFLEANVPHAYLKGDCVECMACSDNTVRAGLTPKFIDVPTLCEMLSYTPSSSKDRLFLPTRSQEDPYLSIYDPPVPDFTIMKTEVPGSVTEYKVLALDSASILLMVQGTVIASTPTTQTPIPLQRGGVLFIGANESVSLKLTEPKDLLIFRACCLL

Activation factor, active:
O=C(O)c1ccc(N/N=C/c2ccc3ncccc3c2)cc1 2.3
COc1ccc(C2CC(c3cccs3)=NN2c2ccc(F)cc2)cc1OC (centres undefined) 2.2
COc1ccc(Br)cc1/C=N/Nc1ccc(Cl)c(C(=O)O)c1 2.6
Cc1cccc(C)c1NC(=O)C1(C)c2cccc[n+]2CC(=O)N1Cc1cccs1 (centres undefined) 2

Activation factor, inactive:
COc1cc(/C=C(/NC(=O)c2ccc(Cl)cc2Cl)C(=O)O)cc(OC)c1OC 1
N=c1c2c3c(sc2ncn1N)CCCC3 0.9
COc1cccc(CN2CCNC(=O)C2CC(=O)N(C)CCc2ccccn2)c1 (centres undefined) 0.7
NC(=O)c1ccccc1N(Cc1ccccc1)S(=O)(=O)c1ccccc1 1
CCCCn1c(O)c(N=NC(=O)Cn2c(C(F)(F)F)nc3ccccc32)c2ccccc21 1
Cc1ccnc(NC(=O)CCC(=O)N(CC(=O)NCCc2ccccc2)Cc2cccs2)c1 1
CCCCN=C1C([N+](=O)[O-])=CC=C2C1=NC1(CCCCC1)N2O 0.5
CO/N=C/c1cn(-c2ccc(Cl)cc2)nn1 1
COc1cc(OC)cc(C(=O)OCC(=O)Nc2ccc(F)cc2F)c1 0.9
O=C(CNCc1ccc(Cl)cc1)Nc1cccc(C(=O)O)c1 1.1
Cc1ccc(NC(=O)NC(=O)N(C2CCCCC2)S(=O)(=O)c2ccccc2)cc1 0.9
CN(C)CCCSc1ccccc1NC(=O)/C=C/c1ccccc1 1
Cc1ccc(CNC(=O)COc2ccc3c(c2)CCC3)cc1 1
CCNC(=S)NNC(=O)c1ccc2ncccc2c1 1
CCc1cc2cc(OC)ccc2nc1SCC(=O)Nc1cc(OC)c(OC)cc1C(=O)O 0.8
CC1CCN(C(=O)c2ccc(S(=O)(=O)Cc3cc(F)ccc3F)c([N+](=O)[O-])c2)CC1 0.8
COc1ccc(OC)c(NC(=O)CN(Cc2ccc(Cl)cc2)S(C)(=O)=O)c1 0.8
O=C(CSc1nnc(-c2ccc([N+](=O)[O-])cc2)o1)Nc1ccccn1 1
O=c1c2ccccc2c(-c2ccccc2)nn1Cc1ccccc1 1
Cc1cccc(C)c1NC(=O)CNC(=O)Cc1ccc(Br)cc1 1
O=C(Nc1ccc([N+](=O)[O-])cc1)C1CC12CCC2 (centres undefined) 1.1
CCOC(=O)C1=C(C)NC(=O)NC1c1ccccc1 (centres undefined) 1
O=C(Nc1ccc(NC(=O)c2ccco2)c(Cl)c1)c1cccc([N+](=O)[O-])c1 1
COc1ccc(C(=O)CSc2nc(C)cc(C)n2)cc1[N+](=O)[O-] 0.9
O=C1C2C3C=CC(C4CC34)C2C(=O)N1c1nccs1 (centres undefined) 1
